# Laboratory results published in ChEMBL document CHEMBL1129609, “Synthesis and antiviral activity evaluation of some new aminoadamantane derivatives. 2” (1996).
# What was measured:
# Human alphaherpesvirus 3 [1] = test: Antiviral activity against TK-VZV virus infected HEL cell lines.; format: functional
# How it was run: (§1)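 Vero (African green monkey kidney), HeLa (human epithelial) or HEL (human embryonic lung) cell monolayers infected with the virus. Readout is the minimum inhibitory concentration that reduces virus-induced cytopathicity by 50%. Values are averages of at least two separate experiments.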
# HEF [2] = test: Effects on cell morphology of HEF cell lines.; format: functional; settings: Homo sapiens
# How it was run: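 Human embryonic skin-muscle fibroblasts were examined under the microscope for changes in normal cell morphology. The value is the minimum concentration causing a microscopically detectable alteration, averaged from at least two separate experiments.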
# Semliki Forest virus = test: Antiviral activity against Semliki forest virus infected Vero cell lines.; format: functional; how it was run: as §1
# Human alphaherpesvirus 2 = test: Antiviral activity against HSV-2 virus infected HEF cell lines.; format: functional
# How it was run: (§2)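 Human embryonic fibroblasts, from embryonic lung or embryonic skin-muscle, infected with the virus. Endpoint is the minimum inhibitory concentration that reduces virus-induced cytopathicity by 50%. Values are averages of at least two separate experiments.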
# HEL [3] = test: Inhibition of HEL cell proliferation.; format: functional; settings: Homo sapiens
# How it was run: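 Human embryonic lung fibroblasts were used for the proliferation assay. The value is the concentration that reduces cell proliferation by 50%, averaged from at least two separate experiments.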
# Coxsackievirus B4 [4] = test: Antiviral activity against Coxsackie B4 virus infected vero cell lines.; format: functional; settings: Enterovirus B; how it was run: as §1
# [5] = test system: Human immunodeficiency virus 2; test: Antiviral activity against HIV-2 virus infected CEM cell lines.; format: functional, CCRF-CEM
# [6] = test system: Vesicular stomatitis virus; test: Antiviral activity against vesicular stomatitis virus infected HeLa cell lines.; format: functional; how it was run: as §1
# Human alphaherpesvirus 1 [7] = test: Antiviral activity against HSV-1 virus infected HEF cell lines.; format: functional; how it was run: as §2
# Sindbis virus = test: Antiviral activity against sindbis virus infected Vero cell lines.; format: functional; how it was run: as §1
# Human alphaherpesvirus 3 [8] = test: Antiviral activity against TK+VZV virus infected HEL cell lines.; format: functional; how it was run: as §1
# Human respirovirus 3 = test: Antiviral activity against parainfluenza 3 virus infected Vero cell lines.; format: functional; how it was run: as §1
# [9] = test system: Mammalian orthoreovirus 1; test: Antiviral activity against Reo 1 virus infected vero cell lines.; format: functional; how it was run: as §1
# Influenza B virus = test: Antiviral activity against influenza B virus infected MDCK cell lines.; format: functional
# MDCK [10] = test: Antiviral activity tested against influenza A,H1N1 virus infected MDCK cell lines.; format: functional; settings: Canis lupus familiaris
# Human alphaherpesvirus 1 [11] = test: Antiviral activity against TK-HSV-1 virus infected HEF cell lines.; format: functional; how it was run: as §2
# [12] = test system: Human immunodeficiency virus 1; test: Antiviral activity against HIV-1 virus infected CEM cell lines.; format: functional, CCRF-CEM
# Vaccinia virus = test: Antiviral activity against vaccinia virus infected HEF cell lines.; format: functional; settings: Orthopoxvirus vaccinia; how it was run: as §2
# Vero [13] = test: Effects on cell morphology of Vero cell lines.; format: functional; settings: Chlorocebus sabaeus
# How it was run: (§3)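 HeLa (human epithelial) or Vero (African green monkey kidney) cells were examined under the microscope for changes in normal morphology. The value is the minimum concentration causing a detectable alteration, averaged from at least two separate experiments.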
# Human betaherpesvirus 5 = test: Antiviral activity against HCMV virus infected HEL cell lines.; format: functional; how it was run: as §1
# [14] = Antiviral activity against influenza A,H2N2 virus infected MDCK cell lines.; format: functional
# CCRF-CEM [15] = test: Cytotoxicity against CEM cell lines.; format: functional; settings: Homo sapiens
# Coxsackievirus B4 [16] = test: Antiviral activity against Coxsackie B4 virus infected HeLa cell lines.; format: functional; settings: Enterovirus B; how it was run: as §1
# Enterovirus C = test: Antiviral activity against polio 1 virus infected HeLa cell lines.; format: functional; how it was run: as §1
# [17] = test system: Vesicular stomatitis virus; test: Antiviral activity against vesicular stomatitis virus infected HEF cell lines.; format: functional; how it was run: as §2
# HeLa [18] = test: Effects on cell morphology of HeLa cell lines.; format: functional; settings: Homo sapiens; how it was run: as §3
# [19] = Antiviral activity against influenza A,H3N2 virus infected MDCK cell lines.; format: functional
# MDCK [20] = test: Antiviral activity of compound was tested against morphology virus infected MDCK cell lines.; format: functional; settings: Canis lupus familiaris
# Vero [21] = test: Antiviral activity of compound was tested against Coxsackie B4 virus infected vero cell lines.; format: functional; settings: Chlorocebus sabaeus; how it was run: as §1
# HEL [22] = test: Antiviral activity of compound was tested against HCMV virus infected HEL cell lines.; format: functional; settings: Homo sapiens; how it was run: as §1
# Vero [23] = test: Antiviral activity of compound was tested against reo1 virus infected vero cell lines.; format: functional; settings: Chlorocebus sabaeus; how it was run: as §1
# MDCK [24] = test: Antiviral activity of compound was tested against influenza A,H3N2 virus infected MDCK cell lines.; format: functional; settings: Canis lupus familiaris
# Vero [25] = test: Antiviral activity of compound was tested against sindbis virus infected vero cell lines.; format: functional; settings: Chlorocebus sabaeus; how it was run: as §1
# CCRF-CEM [26] = test: Antiviral activity of compound was tested against viability virus infected CEM cell lines.; format: functional; settings: Homo sapiens
# HEL [27] = test: Antiviral activity of compound was tested against TK-VZV virus infected HEL cell lines.; format: functional; settings: Homo sapiens; how it was run: as §1
# HEL [28] = test: Antiviral activity of compound was tested against TK+VZV virus infected HEL cell lines.; format: functional; settings: Homo sapiens; how it was run: as §1
# HeLa [29] = test: Antiviral activity of compound was tested against stomatitis virus infected HeLa cell lines.; format: functional; settings: Homo sapiens; how it was run: as §1
# HeLa [30] = test: Antiviral activity of compound was tested against polio-1 virus infected HeLa cell lines.; format: functional; settings: Homo sapiens; how it was run: as §1
# HEF [31] = test: Antiviral activity of compound was tested against morphology virus infected HEF cell lines.; format: functional; settings: Homo sapiens
# HeLa [32] = test: Antiviral activity of compound was tested against Coxsackie B4 virus infected HeLa cell lines.; format: functional; settings: Homo sapiens; how it was run: as §1
# Vero [33] = test: Antiviral activity of compound were tested against semliki forest virus infected vero cell lines.; format: functional; settings: Chlorocebus sabaeus; how it was run: as §1
# Vero [34] = test: Antiviral activity of compound was tested against parainfluenza 3,[…] virus infected Vero cell lines.; format: functional; settings: Chlorocebus sabaeus; how it was run: as §1
# MDCK [35] = test: Antiviral activity of compound was tested against influenza […] virus infected MDCK cell lines; format: functional; settings: Canis lupus familiaris
# CCRF-CEM [36] = test: Antiviral activity of compound were tested against HIV-2 virus infected CEM cell lines.; format: functional; settings: Homo sapiens
# CCRF-CEM [37] = test: Antiviral activity of compound was tested against HIV-1 virus infected CEM cell lines.; format: functional; settings: Homo sapiens
# Vero [38] = test: Antiviral activity of compound was tested against morphology virus infected Vero cell lines.; format: functional; settings: Chlorocebus sabaeus
# HeLa [39] = test: Antiviral activity of compound was tested against morphology virus infected HeLa cell lines.; format: functional; settings: Homo sapiens
# HEL [40] = test: Antiviral activity of compound was tested against proliferation virus infected HEL cell lines.; format: functional; settings: Homo sapiens
smiles,measurement,setting,value
C1CNC(C23CC4CC(CC(C4)C2)C3)C1 (stereo unspecified),MIC50,Human alphaherpesvirus 3 [1],> 50 µg/mL
same,MIC50,HEF [2],100 µg/mL
same,MIC50,Semliki Forest virus,> 200 µg/mL
same,MIC50,Human alphaherpesvirus 2,> 40 µg/mL
same,MIC50,HEL [3],> 50 µg/mL
same,MIC50,Coxsackievirus B4 [4],> 200 µg/mL
same,MIC50,[5],> 40 µg/mL
same,MIC50,[6],> 100 µg/mL
same,MIC50,Human alphaherpesvirus 1 [7],> 40 µg/mL
same,MIC50,Sindbis virus,> 200 µg/mL
same,MIC50,Human alphaherpesvirus 3 [8],> 50 µg/mL
same,MIC50,Human respirovirus 3,> 200 µg/mL
same,MIC50,[9],> 200 µg/mL
same,MIC50,Influenza B virus,12 µg/mL
same,MIC50,MDCK [10],15.8 µg/mL
same,MIC50,Human alphaherpesvirus 1 [11],> 40 µg/mL
same,MIC50,[12],> 40 µg/mL
same,MIC50,Vaccinia virus,> 40 µg/mL
same,MIC50,Vero [13],400 µg/mL
same,MIC50,Human betaherpesvirus 5,> 50 µg/mL
same,MIC50,[14],0.6 µg/mL
same,MIC50,CCRF-CEM [15],56 µg/mL
same,MIC50,Coxsackievirus B4 [16],> 100 µg/mL
same,MIC50,Enterovirus C,> 100 µg/mL
same,MIC50,[17],> 40 µg/mL
same,MIC50,HeLa [18],> 200 µg/mL
same,MIC50,[19],12.4 µg/mL
same,MIC50,MDCK [20],250 µg/mL
CN1CCOCC12C1CC3CC(C1)CC2C3 (stereo unspecified),MIC50,Vero [21],> 400 µg/mL
same,MIC50,Human alphaherpesvirus 2,> 400 µg/mL
same,MIC50,HEL [22],> 50 µg/mL
same,MIC50,Vero [23],> 400 µg/mL
same,MIC50,Human alphaherpesvirus 1 [7],> 400 µg/mL
same,MIC50,MDCK [24],53 µg/mL
same,MIC50,Vero [25],> 400 µg/mL
same,MIC50,CCRF-CEM [26],> 200 µg/mL
same,MIC50,HEL [27],> 50 µg/mL
same,MIC50,HEL [28],> 50 µg/mL
same,MIC50,MDCK [10],22 µg/mL
same,MIC50,HeLa [29],> 400 µg/mL
same,MIC50,HeLa [30],> 400 µg/mL
same,MIC50,Human alphaherpesvirus 1 [11],> 400 µg/mL
same,MIC50,HEF [31],> 400 µg/mL
same,MIC50,HeLa [32],> 400 µg/mL
same,MIC50,Vaccinia virus,> 400 µg/mL
same,MIC50,Vero [33],> 400 µg/mL
same,MIC50,Vero [34],> 400 µg/mL
same,MIC50,[14],4.3 µg/mL
same,MIC50,MDCK [35],60 µg/mL
same,MIC50,CCRF-CEM [36],> 200 µg/mL
same,MIC50,CCRF-CEM [37],158 µg/mL
same,MIC50,Vero [38],> 400 µg/mL
same,MIC50,[17],> 400 µg/mL
same,MIC50,HeLa [39],> 400 µg/mL
same,MIC50,MDCK [20],> 250 µg/mL
same,MIC50,HEL [40],> 50 µg/mL
